In one assay the test system is GLIOMA#108. As to the kind of experiment: Inhibitory activity against GLIOMA#108 cell line. Type of assay: functional, cell-based, Homo sapiens. A digest of the protocol:
(§1)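 Cells were seeded at 10^4/well and treated 24 h with compounds at 0–100 µM final (solvent ≤10%). Survival was measured by MTT reduction (1 mg/mL, 5 h) read at 520 nm. IC50 came from survival–concentration curves, in quadruplicate.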

Another assay deals with GLIOMA#112. Briefly: Inhibitory activity against GLIOMA#112 cell line. Type of assay: functional, cell-based, Homo sapiens. A digest of the protocol: as §1
Another assay relates to PAM-RAS (Mus musculus). Briefly: Inhibitory activity against PAM-RAS cell line.
Another assay deals with PAM. Briefly: Inhibitory activity against PAM cell line. Type of assay: functional, cell-based, Mus musculus. A digest of the protocol:
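Murine keratinocytes, normal Pam and H-ras-transformed Pam-Ras, were grown in DMEM with 10% FCS and 2 mM glutamine. They were seeded at 10^4 cells/well, preincubated 3–4 h, then given compounds at 0–100 µM final for 24 h. MTT was added to 1 mg/mL for 5 h at 37 °C and absorbance read at 520 nm. IC50 came from % survival vs concentration plots, in quadruplicate.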

The next assay deals with HeLa. Briefly: Inhibitory activity against HeLa cell line. Type of assay: functional, cell-based, Homo sapiens. The method, boiled down:
(§2)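 HeLa cervical carcinoma cells were grown in DMEM with 10% FCS, and NIH 3T3 cells in DMEM with 10% newborn calf serum. Both were seeded at 10^4 cells/well and exposed 24 h to compounds at 0–100 µM final (ethanol or DMSO ≤10%). MTT was added to 1 mg/mL for 5 h at 37 °C and A520 read. IC50 came from survival curves, in quadruplicate.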

The next assay concerns Jurkat. Briefly: Inhibitory activity against JURKAT cell line. Type of assay: functional, cell-based, Homo sapiens. The method, boiled down:
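Compounds were added at 0–100 µM final (ethanol or DMSO vehicle, ≤10%) for 24 h. MTT was added to 1 mg/mL for 5 h at 37 °C and absorbance read at 520 nm. IC50 came from % survival vs concentration curves, in quadruplicate.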

A further assay has as its system NIH3T3. Briefly: Inhibitory activity against 3T3 cell line. Type of assay: functional, cell-based, Mus musculus. The method, boiled down:
as §2

Several values for one entry are separate records, joined by “and”; a condition that tells them apart may be missing. Equal values may be shown once.

Drawing on ChEMBL document CHEMBL1131529, “Novel tetranuclear orthometalated complexes of Pd(II) and Pt(II) derived from p-isopropylbenzaldehyde thiosemicarbazone with cytotoxic activity in cis-DDP resistant tumor cell lines. Interaction of these complexes with DNA” (J Med Chem, 1998), this text covers IC50 for 5 compounds.

The IC50 is the concentration that inhibits the measured activity by half. Low readings indicate greater potency, high ones weaker potency.

As to `COc1cc([C@@H]2c3cc4c(cc3[C@@H](O[C@@H]3O[C@@H]5CO[C@@H](C)O[C@H]5[C@H](O)[C@H]3O)[C@H]3COC(=O)[C@H]23)OCO4)cc(OC)c1O` [ETOPOSIDE], the IC50 was determined as 76 µM in the assay with GLIOMA#108 (Homo sapiens, GLIOMA#108); 62 µM with GLIOMA#112 (Homo sapiens, GLIOMA#112); 136 µM in the assay with PAM-RAS (Mus musculus) (Mus musculus, PAM-RAS); 180 µM with PAM (Mus musculus, PAM).

As for `COc1cccc2c1C(=O)c1c(O)c3c(c(O)c1C2=O)C[C@@](O)(C(=O)CO)C[C@@H]3O[C@H]1C[C@H](N)[C@H](O)[C@H](C)O1` [DOXORUBICIN], the IC50 with PAM-RAS (Mus musculus) (Mus musculus, PAM-RAS) was 156 µM; with PAM (Mus musculus, PAM), 150 µM.

Regarding CISPLATIN, the IC50 with GLIOMA#108 (glioma#108) is 86 µM; with HeLa, 7 µM; in the assay on GLIOMA#112 (glioma#112) it was 120 µM; in the assay with PAM-RAS (Mus musculus) (pam-ras), 165 µM; in the assay on Jurkat, 22 µM; in the assay on NIH3T3, 35 µM. Moreover, half-maximal inhibition in the assay with PAM (pam) (IC50) required 164 µM.

For “Tetrameric orthopalladated p-isopropylbenzaldehyde thiosemicarbazone”, the IC50 in the assay with GLIOMA#108 (glioma#108) is 40 µM and 62 µM; in the assay on GLIOMA#112 (glioma#112), 50 µM and 35 µM; in the assay with PAM-RAS (Mus musculus) (pam-ras), 37 µM and 5 µM; in the assay on Jurkat it was 6 µM and 7 µM.

Regarding “Tetrameric orthoplatinated p-isopropylbenzaldehyde thiosemicarbazone”, the IC50 with GLIOMA#108 (glioma#108) was determined as 54 µM; in the assay with HeLa, 20 µM; in the assay on GLIOMA#112 (glioma#112), 27 µM; with PAM-RAS (Mus musculus) (pam-ras), 9 µM; in the assay with Jurkat, 7 µM; in the assay with NIH3T3 it was 21 µM. It took 30 µM to reach half-maximal inhibition with PAM (pam) (IC50).
